ChEMBL document CHEMBL1144324, “2,3-Dimethoxy-5-methyl-1,4-benzoquinones and 2-methyl-1,4-naphthoquinones: glycation inhibitors with lipid peroxidation activity” (Bioorg Med Chem Lett, 2005)

Experiments:
Assay type in all cases: functional, organism-based; call rule not given here
Bos taurus [1] = species on record: Bos taurus; assay: Inhibitory concentration against bovine serum albumin glycation was determined
Rattus norvegicus [2] = species on record: Rattus norvegicus; assay: Inhibitory concentration against lipid peroxidation in rat
Summary of the method: (§1)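 TBARS assay in rat brain homogenate (5 mg protein/mL). Compound was preincubated with homogenate 20 min at 37 °C with shaking, then peroxidation was started with 0.02 mM FeCl2 and 0.25 mM ascorbic acid for 30 min at 37 °C. The reaction was stopped with perchloric acid and centrifuged. Supernatant was reacted with 0.5% TBA at 80 °C for 1 h and A532 read against a 1,1,3,3-tetraethoxypropane standard.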

Rattus norvegicus [3] = species on record: Rattus norvegicus; assay: Inhibitory concentration for lipid peroxidation in rat; summary of the method: as §1
Bos taurus [4] = species on record: Bos taurus; assay: Inhibitory concentration against bovine serum albumin glycation; Not active from 3.80 nM to 1.00 mM

Row | Compound | IC50 (Bos taurus [1]) | IC50 (Rattus norvegicus [2]) | IC50 (Rattus norvegicus [3]) | IC50 (Bos taurus [4])
1 | COC1=C(OC)C(=O)C(C(=O)NCCc2ccccc2)=C(C)C1=O |  |  | 29.2 µM | 
2 | COC1=C(OC)C(=O)C(c2ccccc2)=C(C)C1=O | 218 µM | 39.4 µM |  | 
3 | Cc1c(C)c2c(c(C)c1O)CC[C@@](C)(CCC[C@H](C)CCC[C@H](C)CCCC(C)C)O2 [ALPHA-TOCOPHEROL] |  |  |  | Not Active
4 | CC1=CC(=O)c2ccccc2C1=O [MENADIONE] |  | 12.2 µM |  | 

Further lines, results first:

Row | IC50 (Bos taurus [1]) | IC50 (Rattus norvegicus [2]) | IC50 (Rattus norvegicus [3]) | IC50 (Bos taurus [4]) | Compound
5 | 144 µM | 1.1 µM |  |  | CC1=C(Br)C(=O)c2ccccc2C1=O
6 | 199 µM | 1.41 µM |  |  | CC1=C(Cl)C(=O)c2ccccc2C1=O
